Measured values published in ChEMBL document CHEMBL2150893, “Synthesis of β-ionone derived chalcones as potent antimicrobial agents” (2012).
Converted amounts (≈) assume the structure as drawn. The source made the active and inactive calls. The rule behind the calls is not given here.

Tests used:
[1] = system: Escherichia coli; assay: Antibacterial activity against Escherichia coli MTCC 82 after 24 hrs by serial dilution method; format: functional; settings: MTCC 82, 24 h
How it was run: (§1)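 Serial tube dilution MIC. Strains were grown in nutrient broth to an OD600 of 0.4-0.6. Compounds were tested at 0.78, 1.56, 3.12, 6.25, 12.5, 25 and 50 µg/ml, each in a separate tube containing 5 ml nutrient broth plus 1 ml compound solution. Tubes were incubated 24 h with shaking at 180 rpm. Growth was followed by optical density at 600 nm.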

[2] = system: Candida albicans; assay: Antifungal activity against Candida albicans MTCC 3018 after 24 hrs by serial dilution method; format: functional; settings: MTCC 3018, 24 h
How it was run: (§2)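 Fungal MIC by serial tube dilution. Dilutions of test compounds (1.9–500 µg/ml) were made from stock solution. Each tube held 1 ml nutrient broth and received 20 µl of standard strain culture.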

[3] = system: Aspergillus niger; assay: Antifungal activity against Aspergillus niger MTCC 1344 after 24 hrs by serial dilution method; format: functional; settings: MTCC 1344, 24 h; how it was run: as §2
[4] = system: Nannizzia gypsea; assay: Antifungal activity against Microsporum gypseum MTCC 4490 after 24 hrs by serial dilution method; format: functional; settings: MTCC 4490, 24 h; how it was run: as §2
[5] = system: Bacillus subtilis; assay: Antibacterial activity against Bacillus subtilis MTCC 2451 after 24 hrs by serial dilution method; format: functional; settings: MTCC 2451, 24 h; how it was run: as §1
[6] = Antifungal activity against Cryptococcus gastricus MTCC 1715 after 24 hrs by serial dilution method; format: functional; settings: Goffeauzyma gastrica; how it was run: as §2
[7] = system: Saccharomyces cerevisiae; assay: Antifungal activity against Saccharomyces cerevisiae MTCC 172 after 24 hrs by serial dilution method; format: functional; settings: MTCC 172, 24 h; how it was run: as §2
[8] = system: Staphylococcus aureus; assay: Antibacterial activity against Staphylococcus aureus MTCC 96 after 24 hrs by serial dilution method; format: functional; settings: MTCC 96, 24 h; how it was run: as §1
[9] = system: Salmonella typhi; assay: Antibacterial activity against Salmonella typhi after 24 hrs by serial dilution method; format: functional, Salmonella enterica subsp. enterica serovar Typhi; settings: Salmonella enterica
How it was run: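 Serial tube dilution MIC in nutrient broth. Bacteria were grown until OD600 reached 0.4-0.6. Tubes held 5 ml broth plus 1 ml compound at 0.78, 1.56, 3.12, 6.25, 12.5, 25 or 50 µg/ml and were shaken at 180 rpm for 24 h. Initial medium OD was read at 600 nm.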

[10] = system: Pseudomonas aeruginosa; assay: Antibacterial activity against Pseudomonas aeruginosa MTCC 2642 after 24 hrs by serial dilution method; format: functional; settings: MTCC 2642, 24 h; how it was run: as §1
[11] = system: Klebsiella pneumoniae; assay: Antibacterial activity against Klebsiella pneumoniae MTCC 530 after 24 hrs by serial dilution method; format: functional, organism-based

SMILES	MIC [1] [µg/mL]	MIC [2] [µg/mL]	MIC [3] [µg/mL]	MIC [4] [µg/mL]	MIC [5] [µg/mL]	MIC [6] [µg/mL]	MIC [7] [µg/mL]	MIC [8] [µg/mL]	MIC [9] [µg/mL]	MIC [10] [µg/mL]	Activity [11]
CC1=C(/C=C/C(=O)/C=C/c2cccc3ccccc23)C(C)(C)CCC1	55.5 (≈ 168 µM)	71.5 (≈ 216 µM)	55 (≈ 166 µM)	98 (≈ 297 µM)	25 (≈ 75.6 µM)	> 100	> 100	25 (≈ 75.6 µM)	–	–	–
COc1ccc(/C=C/C(=O)/C=C/C2=C(C)CCCC2(C)C)cc1	> 100	–	–	–	–	–	–	25 (≈ 80.5 µM)	> 100	–	–
CC1=C(/C=C/C(=O)/C=C/c2ccccc2F)C(C)(C)CCC1	> 100	44.5 (≈ 149 µM)	9.9 (≈ 33.2 µM)	> 100	–	> 100	11.4 (≈ 38.2 µM)	> 100	> 100	–	–
CC1=C(/C=C/C(=O)/C=C/c2cccnc2)C(C)(C)CCC1	12.5 (≈ 44.4 µM)	35 (≈ 124 µM)	3.9 (≈ 13.9 µM)	> 100	6.25 (≈ 22.2 µM)	> 100	10.5 (≈ 37.3 µM)	6.25 (≈ 22.2 µM)	> 100	12.5 (≈ 44.4 µM)	inactive
CC1=C(/C=C/C(=O)/C=C/c2ccc(F)cc2)C(C)(C)CCC1	> 100	12.5 (≈ 41.9 µM)	15.6 (≈ 52.3 µM)	> 100	25 (≈ 83.8 µM)	> 100	15.6 (≈ 52.3 µM)	25.5 (≈ 85.5 µM)	–	–	–
CC1=C(/C=C/C(=O)/C=C/c2ccccc2[N+](=O)[O-])C(C)(C)CCC1	12.5 (≈ 38.4 µM)	> 100	32.4 (≈ 99.6 µM)	> 100	3.12 (≈ 9.59 µM)	58.4 (≈ 179 µM)	42.5 (≈ 131 µM)	6.25 (≈ 19.2 µM)	25 (≈ 76.8 µM)	3.12 (≈ 9.59 µM)	inactive
COc1ccccc1/C=C/C=C/C(=O)/C=C/C1=C(C)CCCC1(C)C	> 100	> 100	80 (≈ 238 µM)	71.5 (≈ 212 µM)	25 (≈ 74.3 µM)	19.5 (≈ 58 µM)	34 (≈ 101 µM)	> 100	> 100	32.5 (≈ 96.6 µM)	–
CC1=C(/C=C/C(=O)/C=C/c2ccoc2)C(C)(C)CCC1	> 100	74 (≈ 274 µM)	61.4 (≈ 227 µM)	> 100	22.5 (≈ 83.2 µM)	72.5 (≈ 268 µM)	> 100	–	74 (≈ 274 µM)	> 100	–
CC1=C(/C=C/C(=O)/C=C/c2ccc(C#N)cc2)C(C)(C)CCC1	37 (≈ 121 µM)	80 (≈ 262 µM)	52.4 (≈ 172 µM)	90.5 (≈ 296 µM)	> 100	> 100	> 100	42 (≈ 138 µM)	> 100	–	–
O=C(O)c1cn(C2CC2)c2cc(N3CCNCC3)c(F)cc2c1=O [CIPROFLOXACIN]	0.9 (≈ 2.72 µM)	–	–	–	0.75 (≈ 2.26 µM)	–	–	1.2 (≈ 3.62 µM)	–	1.8 (≈ 5.43 µM)	–
CC1=C(/C=C/C(=O)/C=C/c2ccccc2Cl)C(C)(C)CCC1	1.56 (≈ 4.95 µM)	11.5 (≈ 36.5 µM)	33.5 (≈ 106 µM)	94 (≈ 299 µM)	0.78 (≈ 2.48 µM)	> 100	12.5 (≈ 39.7 µM)	1.56 (≈ 4.95 µM)	> 100	12.5 (≈ 39.7 µM)	–
CC1=C(/C=C/C(=O)/C=C/c2ccc(Cl)c(Cl)c2)C(C)(C)CCC1	22 (≈ 63 µM)	–	–	–	25 (≈ 71.6 µM)	–	–	32.5 (≈ 93 µM)	> 100	–	–
CC1=C(/C=C/C(=O)/C=C/c2ccc(C)cc2)C(C)(C)CCC1	–	46 (≈ 156 µM)	> 100	> 100	25 (≈ 84.9 µM)	> 100	40.5 (≈ 138 µM)	> 100	> 100	65 (≈ 221 µM)	–
